Converted amounts (≈) assume the structure as drawn. The source made the active and inactive calls. The rule behind the calls is not given here.
Experiments:
[1] = tested on: Mycobacterium tuberculosis; assay: fT>MIC for >= 1 log reduction in CFU count in Mycobacterium tuberculosis H37Rv in using simulated dose of at 200 mg assessed as time during compound concentration exceeds MIC of 0.25000 ug/ml assuming 7% unbound compound concentration by one compartment human pharmacokinetic model; assay type: functional
Outline: (§1)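 A one-compartment PK model was fitted to human data to get median parameters. It simulated steady-state total and free concentrations for 100, 200 or 400 mg once daily, assuming 5, 7, 10 or 15% unbound drug. Free T>MIC was computed against MICs of 0.03125–0.25 µg/ml and compared with the mouse-derived T>MIC target for 1-log10 kill.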

[2] = Cmax in mouse at 100 or 50 mg/kg, po administered as single dose; assay type: ADME, organism-based; set-up: dose 50 mg/kg, route oral; details: in vivo
[3] = tested on: Mycobacterium tuberculosis; assay: fT>MIC for >= 1 log reduction in CFU count in Mycobacterium tuberculosis H37Rv in using simulated dose of at 400 mg assessed as time during compound concentration exceeds MIC of 0.25000 ug/ml assuming 7% unbound compound concentration by one compartment human pharmacokinetic model; assay type: functional
Outline: (§2)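 Human steady-state simulation: one-compartment PK model fitted to patient data, chosen by AIC. Median PK parameters used to simulate total and free concentrations, assuming 5, 7, 10 or 15% unbound, for 100, 200 and 400 mg once daily. Free levels compared with MICs of 0.03125 to 0.25 µg/ml to give %T>MIC; T>MIC is the cumulative percentage of the dosing interval above MIC.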

[4] = tested on: Mycobacterium tuberculosis; assay: Antimicrobial activity against Mycobacterium tuberculosis H37Rv infected in BALB/c mouse assessed as bacteriostatic effect at 12.5 mg/kg, po administered as single dose; assay type: functional, organism-based; set-up: dose 12.5 mg/kg
[5] = tested on: Mycobacterium tuberculosis; assay: fT>MIC for >= 1 log reduction in CFU count in Mycobacterium tuberculosis H37Rv in using simulated dose of at 400 mg assessed as time during compound concentration exceeds MIC of 0.25000 ug/ml assuming 15% unbound compound concentration by one compartment human pharmacokinetic model; assay type: functional; outline: as §2
[6] = tested on: Mycobacterium tuberculosis; assay: fT>MIC for >= 1 log reduction in CFU count in Mycobacterium tuberculosis H37Rv in using simulated dose of at 200 mg assessed as time during compound concentration exceeds MIC of 0.12500 ug/ml assuming 5% unbound compound concentration by one compartment human pharmacokinetic model; assay type: functional; outline: as §1
[7] = tested on: Mycobacterium tuberculosis; assay: fT>MIC for >= 1 log reduction in CFU count in Mycobacterium tuberculosis H37Rv in using simulated dose of at 100 mg assessed as time during compound concentration exceeds MIC of 0.25000 ug/ml assuming 15% unbound compound concentration by one compartment human pharmacokinetic model; assay type: functional; outline: as §1
[8] = tested on: Mycobacterium tuberculosis; assay: fT>MIC for >= 1 log reduction in CFU count in Mycobacterium tuberculosis H37Rv in using simulated dose of at 100 mg assessed as time during compound concentration exceeds MIC of 0.06250 ug/ml assuming 10% unbound compound concentration by one compartment human pharmacokinetic model; assay type: functional; outline: as §1
[9] = tested on: Mycobacterium tuberculosis; assay: fT>MIC for >= 1 log reduction in CFU count in Mycobacterium tuberculosis H37Rv in using simulated dose of at 400 mg assessed as time during compound concentration exceeds MIC of 0.25000 ug/ml assuming 5% unbound compound concentration by one compartment human pharmacokinetic model; assay type: functional; outline: as §2
[10] = tested on: Mycobacterium tuberculosis; assay: fT>MIC for >= 1 log reduction in CFU count in Mycobacterium tuberculosis H37Rv in using simulated dose of at 100 mg assessed as time during compound concentration exceeds MIC of 0.25000 ug/ml assuming 5% unbound compound concentration by one compartment human pharmacokinetic model; assay type: functional; outline: as §1
[11] = tested on: Mycobacterium tuberculosis; assay: fT>MIC for >= 1 log reduction in CFU count in Mycobacterium tuberculosis H37Rv in using simulated dose of at 200 mg assessed as time during compound concentration exceeds MIC of 0.03125 ug/ml assuming 10% unbound compound concentration by one compartment human pharmacokinetic model; assay type: functional; outline: as §1
[12] = tested on: Mycobacterium tuberculosis; assay: fT>MIC for >= 1 log reduction in CFU count in Mycobacterium tuberculosis H37Rv in using simulated dose of at 400 mg assessed as time during compound concentration exceeds MIC of 0.25000 ug/ml assuming 10% unbound compound concentration by one compartment human pharmacokinetic model; assay type: functional; outline: as §2
[13] = tested on: Mycobacterium tuberculosis; assay: fT>MIC for >= 1 log reduction in CFU count in Mycobacterium tuberculosis H37Rv in using simulated dose of at 400 mg assessed as time during compound concentration exceeds MIC of 0.06250 ug/ml assuming 10% unbound compound concentration by one compartment human pharmacokinetic model; assay type: functional; outline: as §1
[14] = tested on: Mycobacterium tuberculosis; assay: Antitubercular activity against Mycobacterium tuberculosis H37Rv assessed as reduction in CFU count by agar proportion method; assay type: functional
Outline: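 Agar proportion method on 7H11 agar with 10% OADC containing 2-fold drug dilutions (0.007–2.0 µg/ml). Plates inoculated with serial 100-fold dilutions of log-phase H37Rv broth culture (~10^8 CFU/ml). Drug-free and isoniazid plates as controls. CFU counted after 21 days at 37°C, 5% CO2. MIC is the lowest concentration giving <1% of drug-free CFU.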

[15] = tested on: Mycobacterium tuberculosis; assay: fT>MIC for >= 1 log reduction in CFU count in Mycobacterium tuberculosis H37Rv in using simulated dose of at 200 mg assessed as time during compound concentration exceeds MIC of 0.03125 ug/ml assuming 7% unbound compound concentration by one compartment human pharmacokinetic model; assay type: functional; outline: as §1
[16] = tested on: Mycobacterium tuberculosis; assay: fT>MIC for >= 1 log reduction in CFU count in Mycobacterium tuberculosis H37Rv in using simulated dose of at 100 mg assessed as time during compound concentration exceeds MIC of 0.03125 ug/ml assuming 15% unbound compound concentration by one compartment human pharmacokinetic model; assay type: functional; outline: as §1
[17] = tested on: Mycobacterium tuberculosis; assay: fT>MIC for >= 1 log reduction in CFU count in Mycobacterium tuberculosis H37Rv in using simulated dose of at 100 mg assessed as time during compound concentration exceeds MIC of 0.06250 ug/ml assuming 15% unbound compound concentration by one compartment human pharmacokinetic model; assay type: functional; outline: as §1
[18] = tested on: Mycobacterium tuberculosis; assay: fT>MIC for >= 1 log reduction in CFU count in Mycobacterium tuberculosis H37Rv in using simulated dose of at 400 mg assessed as time during compound concentration exceeds MIC of 0.03125 ug/ml assuming 5% unbound compound concentration by one compartment human pharmacokinetic model; assay type: functional; outline: as §1
[19] = tested on: Mycobacterium tuberculosis; assay: Antitubercular activity against Mycobacterium tuberculosis H37Rv infected in BALB/c mouse assessed as reduction in log10 CFU count at 96 mg/kg, po bid; assay type: functional
Outline: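 Female 6-week BALB/c mice were aerosol-infected with log-phase H37Rv, aiming to implant ~3.5 log10 CFU. Treatment began 14 days later: gavage of cyclodextrin-micelle suspension for 24 consecutive days, total 0–4,608 mg/kg split into 3–48 equal doses, 3 mice per group. Lungs harvested 4 days after last dose and plated on selective OADC-7H11. CFU transformed as log10(x+1).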

[20] = tested on: Mycobacterium tuberculosis; assay: fT>MIC for >= 1 log reduction in CFU count in Mycobacterium tuberculosis H37Rv in using simulated dose of at 100 mg assessed as time during compound concentration exceeds MIC of 0.12500 ug/ml assuming 10% unbound compound concentration by one compartment human pharmacokinetic model; assay type: functional; outline: as §1

O=[N+]([O-])c1cn2c(n1)OC[C@@H](OCc1ccc(OC(F)(F)F)cc1)C2 [PRETOMANID]
fT>MIC [1]: 0%
Cmax [2]: 3800 ng/mL
fT>MIC [3]: 4%
Activity [4]: Active
fT>MIC [5]: 67%
fT>MIC [6]: 0%
fT>MIC [7]: 0%
fT>MIC [8]: 46%
fT>MIC [9]: 0%
fT>MIC [10]: 0%
fT>MIC [11]: 100%
fT>MIC [12]: 46%
fT>MIC [13]: 100%
MIC [14]: 0.06 µg/mL (≈ 0.167 µM)
fT>MIC [15]: 100%
fT>MIC [16]: 100%
fT>MIC [17]: 67%
fT>MIC [18]: 100%
log10cfu [19]: 2.4
fT>MIC [20]: 0%

— ChEMBL document CHEMBL1687823, “PA-824 exhibits time-dependent activity in a murine model of tuberculosis” (Antimicrob Agents Chemother, 2011)
